Experimental findings from ChEMBL document CHEMBL2016530, “Synthesis and biological evaluation of pyrethroid insecticide-derivatives as a chemical inducer for Bdnf mRNA expression in neurons” (Bioorg Med Chem, 2012) are described below.

Calls of active or inactive are those of the source. The calls are words filed in the database; no cut-off is given here.

Format in all cases: functional
The test system of experiment [1] is Cortical neurone. Kind of experiment: Increase in BDNF eIV-IX mRNA expression in rat cortical neurons at 10 uM after 3 hrs by RT-PCR analysis. In a few lines:
(§1)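 Primary cortical neurons from E17 Sprague–Dawley rat embryos, seeded at 2.5 × 10⁶ cells per polyethylenimine-coated 35 mm dish. Compound added for 3 h (time course 0–24 h at 10 µM). Total RNA extracted with acid guanidine phenol-chloroform and DNase I-treated, then reverse transcribed. Bdnf exon IV-IX mRNA measured by real-time PCR against plasmid standard curves and normalized to Gapdh. Reported as ratio to untreated control; n = 3–4.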

Experiment [2] concerns Cortical neurone. The experiment is described as follows: Increase in BDNF eIV-IX mRNA expression in rat cortical neurons after 3 hrs by RT-PCR analysis. In short, it runs like this:
as §1

In experiment [3] the test system is Cortical neurone. Kind of experiment: Increase in neurite crossings in rat cortical neurons at 1 uM after 6 hrs by Sholl analysis. In a few lines: (§2)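 E17 rat cortical neurons transfected with a GFP expression vector by calcium phosphate at 4 days in culture. At day 6, treated for 6 h, then fixed in 4% formaldehyde/4% sucrose and immunostained for GFP and MAP2. Sholl analysis counted neurite intersections with concentric circles of 20–200 µm radius at 20 µm intervals around the cell body. Cells were not preselected; n = 3.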

Experiment [4] deals with Cortical neurone. Kind of experiment: Increase in neurite length in rat cortical neurons at 1 uM after 6 hrs by anti-GFP and anti-MAP2-based fluorescence microscopy. In a few lines: (§3)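 E17 rat cortical neurons GFP-transfected at 4 days in culture, drug-treated for 6 h at day 6, then fixed and stained with anti-GFP/anti-MAP2 and Alexa488/594 secondaries plus DAPI. Under fluorescence microscopy, all neurites arising from the cell body were traced within a 400 µm diameter and their total length measured; n = 3.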

In experiment [5] the test system is Cortical neurone. The experiment is described as follows: Increase in BDNF eIV-IX mRNA expression in rat cortical neurons at 1 uM after 3 hrs by RT-PCR analysis. In a few lines: as §1
Experiment [6] relates to Cortical neurone. Kind of experiment: Increase in neurite length in rat cortical neurons at 10 uM after 6 hrs by anti-GFP and anti-MAP2-based fluorescence microscopy. In a few lines: as §3
In experiment [7] the test system is Cortical neurone. The experiment is described as follows: Increase in BDNF eIV-IX mRNA expression in rat cortical neurons at 10 uM by RT-PCR analysis. The note with it: TDE = time-dependent effect. In a few lines:
as §1

Experiment [8] has as its system Cortical neurone. The experiment is described as follows: Increase in BDNF eIV-IX mRNA expression in rat cortical neurons at 10 uM after 3 hrs by RT-PCR analysis in presence of L-type voltage calcium channel blocker nicradipine.
Experiment [9] concerns Cortical neurone. Kind of experiment: Increase in BDNF eIV-IX mRNA expression in rat cortical neurons at 10 uM after 3 hrs by RT-PCR analysis in presence of NMDA receptor antagonist APV.
Experiment [10] relates to Cortical neurone. Kind of experiment: Increase in BDNF eIV-IX mRNA expression in rat cortical neurons at 10 uM after 3 hrs by RT-PCR analysis in presence of VSSC antagonist TTX.
Experiment [11] relates to Cortical neurone. Kind of experiment: Increase in BDNF eIV-IX mRNA expression in rat cortical neurons at 10 uM at 6 hrs by RT-PCR analysis. In a few lines:
as §1

Experiment [12] relates to Cortical neurone. Kind of experiment: Increase in BDNF eIV-IX mRNA expression in rat cortical neurons at 10 uM after 3 hrs by RT-PCR analysis in presence of ERK1/2 inhibitor U0126.
Experiment [13] relates to Cortical neurone. Kind of experiment: Increase in neurite crossings in rat cortical neurons at 10 uM after 6 hrs by Sholl analysis. In short, it runs like this:
as §2

The test system of experiment [14] is Cortical neurone. Kind of experiment: Increase in BDNF eIV-IX mRNA expression in rat cortical neurons at 10 uM up to 24 hrs by RT-PCR analysis. In a few lines: as §1

Take `CCC#C[C@@H](OC(=O)[C@@H]1[C@H](C=C(Br)Br)C1(C)C)c1cccc(Oc2ccccc2)c1`: the result in experiment [1] was Active.

As for `CC1(C)[C@H](C(=O)O[C@H](C#CCl)c2cccc(Oc3ccccc3)c2)[C@@H]1C=C(Br)Br`, the outcome in [1] was Active. Also, in experiment [2], the Activity entry was “Dose-dependent effect”.

As to `CC1(C)[C@H](C(=O)O[C@H](C#CCC(F)(F)F)c2cccc(Oc3ccccc3)c2)[C@@H]1C=C(Br)Br`, in [1], the result was Active.

`CC1(C)[C@H](C(=O)O[C@H](C#N)c2cccc(Oc3ccccc3)c2)[C@@H]1C=C(Br)Br`: the outcome in experiment [3], in experiment [4], in [1] and in experiment [5] was Active.

Take `CC1(C)[C@H](C(=O)O[C@H](C#CI)c2cccc(Oc3ccccc3)c2)[C@@H]1C=C(Br)Br`: the outcome in experiment [1] was Active. The Activity result in [2] was “Dose-dependent effect”.

Turning to `CC1(C)[C@H](C(=O)O[C@H](C#CBr)c2cccc(Oc3ccccc3)c2)[C@@H]1C=C(Br)Br`, the outcome in experiment [1] was Active. The Activity entry in experiment [2] is “Dose-dependent effect”.

Consider `CC#C[C@@H](OC(=O)[C@@H]1[C@H](C=C(Br)Br)C1(C)C)c1cccc(Oc2ccccc2)c1`, for which the outcome in experiment [1] was Active.

In the case of `C#C[C@@H](OC(=O)[C@@H]1[C@H](C=C(Br)Br)C1(C)C)c1cccc(Oc2ccccc2)c1`, the outcome in experiment [6], in [9], in [1], in experiment [13] and in experiment [14] was Active. Also, the Activity result in experiment [7] is “tde”. The result in experiment [8], in experiment [10], in experiment [11] and in experiment [12] was inactive.
